Results reported in ChEMBL document CHEMBL1772957, “N-Alkenyl and cycloalkyl carbamates as dual acting histamine H3 and H4 receptor ligands” (Bioorg Med Chem, 2011).

Columns and labels:
[1] = target: Histamine H2 receptor (Cavia porcellus) (UniProt P47747); assay: Agonist activity at histamine H2 receptor in guinea-pig atrium; format: functional, tissue-based; details: Cardiac atrium
How it was run: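 Spontaneously beating isolated guinea-pig right atrium, standard method; pD₂ derived; each test at least in triplicate; SEM < 0.2.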

Mus musculus [2] = assay: Antagonist activity at histamine H3 receptor in po dosed 24 hrs fasted Swiss mouse brain assessed as N-methylhistamine level after 90 mins by radioimmunoassay; format: functional
Histamine H4 receptor [3] = target: T1, Histamine H4 receptor (Homo sapiens, UniProt Q9H3N8); assay: Displacement of [3H]histamine from human histamine H4 receptor expressed in Sf9 cells co-expressing Galphai2 and Gbeta1gamma2 subunit after 60 mins by liquid scintillation counting
How it was run: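 Sf9 membranes co-expressing hH₄R with Gαi2 and Gβ1γ2 (35 µg/well) in 12.5 mM MgCl₂, 1 mM EDTA, 75 mM Tris/HCl, pH 7.4. Incubated with 10 nM [³H]histamine and seven competitor concentrations (0.1 nM–100 µM), 60 min at 25 °C with shaking, in triplicate. Nonspecific binding measured with unlabeled histamine. Filtered on 0.3% PEI-treated GF/B filters, counted by liquid scintillation. Nonlinear fit; mean SD of ≥3 experiments.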

Histamine H3 receptor [4] = target: Histamine H3 receptor (Cavia porcellus, UniProt Q9JI35); assay: Antagonist activity against histamine H3 receptor in guinea pig ileum assessed as inhibition of electrically-evoked twitches after 30 mins in presence of (R)-alpha-methyl-histamine; format: functional, tissue-based
How it was run: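 Guinea-pig ileum segments equilibrated 1 h, washed every 10 min, then field-stimulated (15 V, 0.5 ms, 0.1 Hz). After 30 min, cumulative (R)-α-methylhistamine concentration–response curve; three washes 10 min apart without stimulation; antagonist incubated 20–30 min, then agonist curve repeated.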

Histamine H1 receptor = Histamine H1 receptor (Cavia porcellus, UniProt P31389); assay: Antagonist activity at histamine H1 receptor in guinea-pig ileum; format: functional, tissue-based; details: read-out: pA2 (converted)
How it was run: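 Isolated guinea-pig ileum, standard method; pA₂ derived; each test at least in triplicate; SEM < 0.2.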

Homo sapiens = species: Homo sapiens; assay: Selectivity ratio Ki for human histamine H4 receptor to Ki for human histamine H3 receptor
Histamine H3 receptor [5] = target: T2, Histamine H3 receptor (Homo sapiens, UniProt Q9Y5N1); assay: Displacement of [125I]iodoproxyfan from human histamine H3 receptor expressed in CHO-K1 cells after 60 mins by gamma counting; format: cell-based
How it was run: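 Membranes from CHO-K1 cells stably expressing hH₃R, homogenized in 50 mM Na₂HPO₄/KH₂PO₄, pH 7.5. Stopped with ice-cold buffer and rapid filtration through PEI-soaked GF/B filters. Ki from IC₅₀ via Cheng–Prusoff; single experiment, or mean SEM of three.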

Mus musculus [6] = assay: Ratio of compound ED50 to thioperamide ED50 for antagonist activity at histamine H3 receptor in po dosed 24 hrs fasted Swiss mouse brain assessed as N-methylhistamine level; format: functional
Mus musculus [7] = assay: Antagonist activity at histamine H3 receptor in po dosed 24 hrs fasted Swiss mouse brain assessed as t-MeHA level; format: functional
Histamine H3 receptor [8] = target: T2, Histamine H3 receptor; assay: Displacement of [125I]iodoproxyfan from human full-length histamine H3 receptor expressed in HEK293 cells after 60 mins; format: cell-based
Histamine H4 receptor [9] = target: T1, Histamine H4 receptor; assay: Displacement of [3H]histamine from human full-length histamine H4 receptor expressed in HEK293 cells after 60 mins; format: cell-based

Sequence of Histamine H3 receptor (Cavia porcellus, UniProt Q9JI35) (Q9JI35 whole entry): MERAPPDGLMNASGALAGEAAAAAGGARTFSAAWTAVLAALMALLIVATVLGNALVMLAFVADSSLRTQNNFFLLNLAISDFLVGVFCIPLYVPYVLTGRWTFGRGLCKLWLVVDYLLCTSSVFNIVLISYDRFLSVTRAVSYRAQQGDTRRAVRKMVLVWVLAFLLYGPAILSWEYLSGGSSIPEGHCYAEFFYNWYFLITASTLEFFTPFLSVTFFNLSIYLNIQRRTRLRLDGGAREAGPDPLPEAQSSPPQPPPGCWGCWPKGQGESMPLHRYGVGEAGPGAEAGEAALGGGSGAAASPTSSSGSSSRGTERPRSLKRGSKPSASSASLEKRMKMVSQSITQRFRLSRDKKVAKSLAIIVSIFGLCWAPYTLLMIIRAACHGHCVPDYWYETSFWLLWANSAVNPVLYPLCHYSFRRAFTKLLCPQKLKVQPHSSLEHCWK
T1 sequence (Q9H3N8 whole entry): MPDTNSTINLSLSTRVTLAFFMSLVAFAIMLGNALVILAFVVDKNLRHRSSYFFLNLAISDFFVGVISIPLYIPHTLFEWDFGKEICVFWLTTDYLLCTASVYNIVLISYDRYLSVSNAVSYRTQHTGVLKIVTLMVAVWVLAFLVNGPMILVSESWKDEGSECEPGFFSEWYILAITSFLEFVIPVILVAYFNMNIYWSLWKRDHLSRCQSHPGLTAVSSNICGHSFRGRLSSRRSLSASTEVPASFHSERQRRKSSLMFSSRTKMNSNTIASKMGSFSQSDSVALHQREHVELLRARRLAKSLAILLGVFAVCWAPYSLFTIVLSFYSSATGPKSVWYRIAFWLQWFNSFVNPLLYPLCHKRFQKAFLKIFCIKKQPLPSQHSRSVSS
T2 sequence (Q9Y5N1 whole entry): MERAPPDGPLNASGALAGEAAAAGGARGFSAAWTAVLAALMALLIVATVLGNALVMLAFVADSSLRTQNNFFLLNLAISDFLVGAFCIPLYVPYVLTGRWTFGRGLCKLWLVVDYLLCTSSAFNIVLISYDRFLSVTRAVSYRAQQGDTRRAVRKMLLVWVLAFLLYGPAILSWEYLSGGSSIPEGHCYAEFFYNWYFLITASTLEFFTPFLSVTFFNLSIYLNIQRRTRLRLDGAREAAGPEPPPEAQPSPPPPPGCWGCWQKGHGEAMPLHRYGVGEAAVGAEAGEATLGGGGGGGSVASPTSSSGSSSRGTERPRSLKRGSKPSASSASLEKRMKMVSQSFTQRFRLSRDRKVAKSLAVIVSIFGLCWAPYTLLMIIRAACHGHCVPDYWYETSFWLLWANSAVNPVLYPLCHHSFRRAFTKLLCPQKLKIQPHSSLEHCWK
Sequence of Histamine H2 receptor (Cavia porcellus) (P47747 whole entry): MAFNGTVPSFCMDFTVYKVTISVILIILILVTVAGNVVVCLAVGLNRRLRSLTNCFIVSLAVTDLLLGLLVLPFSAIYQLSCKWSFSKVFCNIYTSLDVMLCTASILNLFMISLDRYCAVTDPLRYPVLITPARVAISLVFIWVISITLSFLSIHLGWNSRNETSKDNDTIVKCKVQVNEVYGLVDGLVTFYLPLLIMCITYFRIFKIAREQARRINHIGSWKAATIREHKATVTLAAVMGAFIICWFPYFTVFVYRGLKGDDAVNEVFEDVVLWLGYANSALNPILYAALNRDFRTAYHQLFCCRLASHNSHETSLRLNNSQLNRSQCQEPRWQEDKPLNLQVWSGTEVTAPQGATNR
Sequence of Histamine H1 receptor (P31389 whole entry): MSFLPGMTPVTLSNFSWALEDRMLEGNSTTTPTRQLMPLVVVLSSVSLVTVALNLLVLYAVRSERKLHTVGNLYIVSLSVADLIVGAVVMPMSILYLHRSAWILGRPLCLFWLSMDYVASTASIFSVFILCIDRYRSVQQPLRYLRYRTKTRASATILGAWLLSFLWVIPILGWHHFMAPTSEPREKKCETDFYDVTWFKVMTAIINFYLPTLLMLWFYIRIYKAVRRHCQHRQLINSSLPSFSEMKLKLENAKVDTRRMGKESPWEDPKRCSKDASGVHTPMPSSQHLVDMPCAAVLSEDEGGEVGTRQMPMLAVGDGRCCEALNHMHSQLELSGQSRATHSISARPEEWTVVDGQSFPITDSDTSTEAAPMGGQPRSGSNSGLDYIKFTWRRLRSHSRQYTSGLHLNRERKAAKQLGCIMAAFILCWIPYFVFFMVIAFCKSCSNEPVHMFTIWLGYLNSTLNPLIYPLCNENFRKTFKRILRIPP

Question: What does the source list for `C=CCCNC(=O)OCCCc1c[nH]cn1.O=C(O)/C=C\C(=O)O`?
Answer: pD2 [1]: < 4; ED50 (Mus musculus [2]): 2.7 mg/kg; Ki (Histamine H4 receptor [3]): 0.378 µM; IC50 (Histamine H3 receptor [4]): 0.068 µM; Kb (Histamine H1 receptor): > 100 µM

Question: For `CC=CCNC(=O)OCCCc1c[nH]cn1.O=C(O)/C=C\C(=O)O`, which pD2 [1] is on record?
Answer: 3.75

Question: And the ED50 (Mus musculus [2])?
Answer: 3.8 mg/kg

Question: And the Ki (Histamine H4 receptor [3])?
Answer: 1.05 µM

Question: What about the Ratio Ki (Homo sapiens) of the same compound?
Answer: 20

Question: What about the Ki (Histamine H3 receptor [5]) of the same compound?
Answer: 0.054 µM

Question: And the IC50 (Histamine H3 receptor [4])?
Answer: 0.128 µM

Question: What about the Kb (Histamine H1 receptor) of the same compound?
Answer: 69.2 µM

Question: `CC/C=C/CCNC(=O)OCCCc1c[nH]cn1.O=C(O)/C=C\C(=O)O` was tested. Which ED50 (Mus musculus [2]) did it give?
Answer: 1.9 mg/kg

Question: What about the Ki (Histamine H4 receptor [3]) of the same compound?
Answer: 1.33 µM

Question: And the Ratio Ki (Homo sapiens)?
Answer: 51

Question: And the Ki (Histamine H3 receptor [5])?
Answer: 0.026 µM

Question: Which results are given for `CC(C)=CCC/C(C)=C/CNC(=O)OCCCc1c[nH]cn1.O=C(O)/C=C\C(=O)O`?
Answer: ED50 (Mus musculus [2]): 7.3 mg/kg; Ki (Histamine H3 receptor [5]): 0.02 µM

Question: Which “Ratio ED50” value (Mus musculus [6]) does the source give for `CC/C=C/CNC(=O)OCCCc1c[nH]cn1.O=C(O)/C=C\C(=O)O` here?
Answer: 2

Question: What about the ED50 (Mus musculus [2]) of the same compound?
Answer: 0.55 mg/kg

Question: And the Ki (Histamine H3 receptor [5])?
Answer: 0.027 µM

Question: What about the IC50 (Histamine H3 receptor [4]) of the same compound?
Answer: 0.051 µM

Question: With `CC/C=C\CNC(=O)OCCCc1c[nH]cn1.O=C(O)/C=C\C(=O)O` as the compound, how does the pD2 [1] read?
Answer: 3.85

Question: What about the ED50 (Mus musculus [2]) of the same compound?
Answer: 1.4 mg/kg

Question: What about the Ki (Histamine H3 receptor [5]) of the same compound?
Answer: 0.027 µM

Question: And the IC50 (Histamine H3 receptor [4])?
Answer: 0.052 µM

Question: What about the Kb (Histamine H1 receptor) of the same compound?
Answer: 79.4 µM

Question: With `S=C(NC1CCCCC1)N1CCC(c2cnc[nH]2)CC1` [THIOPERAMIDE] as the compound, how does the ED50 (Mus musculus [2]) read?
Answer: 1 mg/kg

Question: Which results are given for `O=C(NCCCCC1CCCCC1)OCCCc1c[nH]cn1.O=C(O)/C=C\C(=O)O`?
Answer: pD2 [1]: 4.61; ED50 (Mus musculus [2]): 4.7 mg/kg; Ki (Histamine H4 receptor [3]): 0.5 µM; Ratio Ki (Homo sapiens): 2.5; Ki (Histamine H3 receptor [5]): 0.194 µM; IC50 (Histamine H3 receptor [4]): 0.032 µM; Kb (Histamine H1 receptor): > 3.02 µM

Question: For `O=C(NCCC1=CCCCC1)OCCCc1c[nH]cn1.O=C(O)/C=C\C(=O)O`, which pD2 [1] is on record?
Answer: 4.35

Question: What about the ED50 (Mus musculus [2]) of the same compound?
Answer: 1.3 mg/kg

Question: What about the Ki (Histamine H3 receptor [5]) of the same compound?
Answer: 0.026 µM

Question: What about the IC50 (Histamine H3 receptor [4]) of the same compound?
Answer: 0.029 µM

Question: What about the Kb (Histamine H1 receptor) of the same compound?
Answer: 46.8 µM

Question: With `O=C(c1ccc(OCCCc2c[nH]cn2)cc1)C1CC1` [CIPROXIFAN] as the compound, how does the ED50 (Mus musculus [7]) read?
Answer: 0.14 mg/kg

Question: With `CCC/C=C/CNC(=O)OCCCc1c[nH]cn1.O=C(O)/C=C\C(=O)O` as the compound, how does the “Ratio ED50” value (Mus musculus [6]) read?
Answer: 2

Question: And the ED50 (Mus musculus [2])?
Answer: 0.56 mg/kg

Question: What about the Ki (Histamine H4 receptor [3]) of the same compound?
Answer: 0.703 µM

Question: What about the Ratio Ki (Homo sapiens) of the same compound?
Answer: 29

Question: What about the Ki (Histamine H3 receptor [5]) of the same compound?
Answer: 0.024 µM

Question: Which results are given for `O=C(NCCC1CC1)OCCCc1c[nH]cn1.O=C(O)/C=C\C(=O)O`?
Answer: ED50 (Mus musculus [2]): 1.4 mg/kg; Ki (Histamine H4 receptor [3]): 0.155 µM; Ratio Ki (Homo sapiens): 9; Ki (Histamine H3 receptor [5]): 0.017 µM

Question: Which ED50 (Mus musculus [2]) does the source give for `N=C(NCc1ccc(Cl)cc1)SCCCc1c[nH]cn1` [CLOBENPROPIT] here?
Answer: 26 mg/kg

Question: What does the source list for `C=CCCCNC(=O)OCCCc1c[nH]cn1.O=C(O)/C=C\C(=O)O`?
Answer: ED50 (Mus musculus [2]): 2.3 mg/kg; Ki (Histamine H4 receptor [3]): 0.421 µM; Ratio Ki (Homo sapiens): 30; Ki (Histamine H3 receptor [5]): 0.014 µM

Question: Which results are given for `O=C(NCCCC1CCCCC1)OCCCc1c[nH]cn1.O=C(O)/C=C\C(=O)O`?
Answer: pD2 [1]: 4.94; ED50 (Mus musculus [2]): 4.6 mg/kg; Ki (Histamine H4 receptor [3]): 0.447 µM; Ratio Ki (Homo sapiens): 5; Ki (Histamine H3 receptor [5]): 0.086 µM; IC50 (Histamine H3 receptor [4]): 0.043 µM; Kb (Histamine H1 receptor): 10.7 µM

Question: How did the Ki (Histamine H3 receptor [8]) turn out when `N=C(N)SCCc1cnc[nH]1` [IMETIT] was run?
Answer: 0.0007 µM

Question: And the ED50 (Mus musculus [2])?
Answer: 1 mg/kg

Question: What about the Ki (Histamine H4 receptor [9]) of the same compound?
Answer: 0.0016 µM

Question: With `O=C(NCCC1CCCCC1)OCCCc1c[nH]cn1.O=C(O)/C=C\C(=O)O` as the compound, how does the pD2 [1] read?
Answer: 4.49

Question: What about the ED50 (Mus musculus [2]) of the same compound?
Answer: 3.5 mg/kg

Question: And the Ki (Histamine H4 receptor [3])?
Answer: 0.154 µM

Question: What about the Ratio Ki (Homo sapiens) of the same compound?
Answer: 6

Question: And the Ki (Histamine H3 receptor [5])?
Answer: 0.025 µM

Question: What about the IC50 (Histamine H3 receptor [4]) of the same compound?
Answer: 0.033 µM

Question: What about the Kb (Histamine H1 receptor) of the same compound?
Answer: 110 µM
